In this test the target is Eukaryotic initiation factor 4A-III (Homo sapiens, UniProt P38919). In words: Inhibition of MLN51-induced full-length human recombinant His6-tagged eIF4A3 RNA dependent ATPase activity expressed in Escherichia coli BL21(DE3) using single stranded poly(U) RNA as substrate after 30 mins by ADP-Glo luminescence assay. Summed up:
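ADP-Glo luminescence read-out with 150 nM eIF4A3 plus an equimolar amount of MLN51. Substrates were 35 μM ATP and 1.5 μg/mL poly(U), both at Km. Buffer: 20 mM Tris-HCl pH 7.5, 2.5 mM MgCl2, 100 mM KCl, 1 mM DTT, 0.01% Tween20. Enzyme was added last to start the reaction, then incubated 30 min at room temperature. No-enzyme wells were taken as 100% inhibition and the complete reaction as 0%.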
(In ADP-Glo the light output rises with the ADP produced.)

As usually defined, the IC50 is the concentration that gives 50% inhibition.

Eukaryotic initiation factor 4A-III, sequence (P38919 whole entry): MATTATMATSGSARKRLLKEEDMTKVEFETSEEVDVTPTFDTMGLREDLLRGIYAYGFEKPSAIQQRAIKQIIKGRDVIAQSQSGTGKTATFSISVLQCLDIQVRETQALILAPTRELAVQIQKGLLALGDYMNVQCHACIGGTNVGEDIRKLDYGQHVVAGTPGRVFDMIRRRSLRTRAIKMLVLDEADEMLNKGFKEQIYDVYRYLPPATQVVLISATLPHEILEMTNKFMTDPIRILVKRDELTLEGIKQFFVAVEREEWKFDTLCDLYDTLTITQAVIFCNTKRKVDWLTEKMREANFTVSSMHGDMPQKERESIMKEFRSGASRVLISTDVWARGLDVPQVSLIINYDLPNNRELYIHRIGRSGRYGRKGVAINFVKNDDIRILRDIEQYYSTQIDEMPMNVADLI

`O=C(c1coc(-c2ccccc2)n1)N1CCN(C(=O)c2ccc(Cl)cc2)C(c2ccc(Cl)cc2)C1` (stereo not drawn): the concentration for half-maximal inhibition (IC50) was 69 µM.
The same measure for `O=C(c1cnn(-c2ccccc2)c1)N1CCN(C(=O)c2ccc(Cl)cc2)C(c2ccc(Cl)cc2)C1` (stereo not drawn): 2.4 µM; for `N#Cc1cccc(-c2ncc(C(=O)N3CCN(C(=O)c4ccc(Cl)cc4)C(c4ccc(Cl)cc4)C3)o2)c1` (stereo not drawn): 0.6 µM; for `O=C(c1cnn2cc(Br)ccc12)N1CCN(C(=O)c2ccc(Cl)cc2)C(c2ccc(Cl)cc2)C1` (stereo not drawn): 0.72 µM.
The same measure for `O=C(c1cnc(-c2ccccc2)o1)N1CCCN(C(=O)c2ccc(Cl)cc2)C(c2ccc(Cl)cc2)C1` (stereo not drawn): above 100 µM; for `O=C(c1cnc(-c2ccccc2)o1)N1CCN(Cc2ccc(Cl)cc2)C(c2ccc(Cl)cc2)C1` (stereo not drawn): above 100 µM; for `O=C(c1cnc(-c2ccccc2)o1)N1CCN(C(=O)c2ccc(Cl)cc2)C(C2CCCCC2)C1` (stereo not drawn): above 100 µM.
For `O=C(c1cnc(-c2ccccc2)o1)N1CCN(C(=O)c2ccc(Br)cc2)C(c2ccc(Cl)cc2)C1` (stereo not drawn) the value was 0.66 µM; for `Cc1c(C(=O)N2CCN(C(=O)c3ccc(Cl)cc3)C(c3ccc(Cl)cc3)C2)cnn1-c1ccccc1` (stereo not drawn), 1.6 µM; for `N#Cc1ccc(-c2ncc(C(=O)N3CCN(C(=O)c4ccc(Cl)cc4)C(c4ccc(Cl)cc4)C3)o2)cc1` (stereo not drawn), 8.4 µM.
On to `O=C(c1c[nH]c2ccccc12)N1CCN(C(=O)c2ccc(Cl)cc2)C(c2ccc(Cl)cc2)C1` (stereo not drawn), for which the half-maximal inhibitory concentration (IC50) is 2.3 µM.
The same measure for `O=C(c1ncc(-c2ccccc2)o1)N1CCN(C(=O)c2ccc(Cl)cc2)C(c2ccc(Cl)cc2)C1` (stereo not drawn): above 100 µM; for `O=C1C(c2ccc(Cl)cc2)N(C(=O)c2ccc(Cl)cc2)CCN1Cc1cnc(-c2ccccc2)o1` (stereo not drawn): above 100 µM.
For `O=C(c1cnc(-c2ccccc2)o1)N1CCN(C(=O)c2ccc(Cl)cc2)C(c2ccc(Cl)cc2)C1` (stereo not drawn) the value was 2.2 µM; for `O=C(c1cnc(-c2ccccc2)o1)N1CCN(C(=O)c2ccccc2Cl)C(c2ccc(Cl)cc2)C1` (stereo not drawn), above 100 µM.
Regarding `O=C(c1ccn(-c2ccccc2)n1)N1CCN(C(=O)c2ccc(Cl)cc2)C(c2ccc(Cl)cc2)C1` (stereo not drawn), the IC50 is above 100 µM.
The same measure for `O=C(c1n[nH]c2ccccc12)N1CCN(C(=O)c2ccc(Cl)cc2)C(c2ccc(Cl)cc2)C1` (stereo not drawn): 62 µM; for `N#Cc1ccccc1-c1ncc(C(=O)N2CCN(C(=O)c3ccc(Cl)cc3)C(c3ccc(Cl)cc3)C2)o1` (stereo not drawn): 2.1 µM.
Turning to `O=C(c1cnn2ccc(Br)cc12)N1CCN(C(=O)c2ccc(Cl)cc2)C(c2ccc(Cl)cc2)C1` (stereo not drawn), the 50% inhibitory concentration (IC50) came out at 0.83 µM.
The same measure for `O=C(c1cnc(-c2ccccc2)o1)N1CCN(C(=O)c2ccc(Cl)cc2)C(c2cccc(Cl)c2)C1` (stereo not drawn): above 100 µM; for `O=C(c1cnn2cccc(Br)c12)N1CCN(C(=O)c2ccc(Cl)cc2)C(c2ccc(Cl)cc2)C1` (stereo not drawn): 8.9 µM; for `O=C(c1ccc(Cl)cc1)N1CCN(Cc2cnc(-c3ccccc3)o2)CC1c1ccc(Cl)cc1` (stereo not drawn): above 100 µM.
`O=C(c1cnc(-c2ccccc2)o1)N1CCN(C(=O)c2ccc(Cl)cc2)C(c2ccccc2Cl)C1` (stereo not drawn): the IC50 is above 100 µM.
On to `O=C(c1cnc(-c2ccccc2)o1)N1CCN(C(=O)c2cccc(Cl)c2)C(c2ccc(Cl)cc2)C1` (stereo not drawn), for which the concentration for half-maximal inhibition (IC50) is above 100 µM.
The same measure for `O=C(c1cnn2c(Br)cccc12)N1CCN(C(=O)c2ccc(Cl)cc2)C(c2ccc(Cl)cc2)C1` (stereo not drawn): 1.9 µM; for `N#Cc1ccc2c(C(=O)N3CCN(C(=O)c4ccc(Br)cc4)C(c4ccc(Cl)cc4)C3)cnn2c1` (stereo not drawn): 9 µM; for `O=C(c1cnc(-c2ccccc2)o1)N1CCN(C(=O)c2ccccc2)C(c2ccc(Cl)cc2)C1` (stereo not drawn): 11 µM.
The same measure for `O=C(c1cnn2ccccc12)N1CCN(C(=O)c2ccc(Cl)cc2)C(c2ccc(Cl)cc2)C1` (stereo not drawn): 1.1 µM.

(Values after ChEMBL document CHEMBL4049423, “Discovery of Novel 1,4-Diacylpiperazines as Selective and Cell-Active eIF4A3 Inhibitors” (J Med Chem, 2017).)
